From PubChem
Most compounds without a hit are left out; they make up all but 1.6% or so of the library.
TDP2 inh: blocks human TDP2 phosphodiesterase activity; recombinant TDP2, T5PNP hydrolysis, p-nitrophenol absorbance 415 nm; AID 720702; 370,000 tested, 0.34% active; inhibition, % at 12.8 µM;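 active = inhibition above the mean of all tested compounds plus 3 SD, set per campaign, cut at about 25% in these data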;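 note: 0% = DMSO with enzyme and 100% = buffer with substrate but no TDP2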
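System – recombinant human TDP2 · Amount – 120 nM TDP2 per well · Buffer or medium – Mg2+-containing Tris-HCl buffer, pH 7.5 · Reagent – T5PNP substrate, 5 mM · Dosing – 12.8 µM single point, 1% DMSO · Incubation – 2 h at 37 °C · Measured by – epi absorbance · Read-out basis – percent inhibition · Benchmarks – high control without enzyme, low control DMSO plus TDP2 · Repeats – singlicate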
HKDC1 inhibitor: blocks human hexokinase HKDC1 activity; Q2TB90; recombinant HKDC1, G6PDH/diaphorase resazurin coupled fluorescence; inhibition, % at 20 µM; 340,000 tested, 0.16% active; AID 493160;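 active = inhibition above about 35% when tested at 20 µM, limit read from the data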;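 note: plate controls were DMSO wells with enzyme for no effect and DMSO wells lacking enzyme for full effect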
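Assay system: in-house recombinant HK5 (HKDC1) enzyme. Input: HKDC1 at 5 µg/mL. Medium: Tris pH 8.0 buffer with MgCl2, Tween-20, BSA, BME. Dosing: single 20 µM dose. Schedule: 90 min reaction incubation at room temperature, dark. Signal: resazurin-to-resorufin fluorescence via G6PDH and diaphorase coupling, 525/613 nm. Controls: DMSO-enzyme wells negative, buffer-substituted wells positive.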
GSTO1 counter: GSTO1 inhibition, counter-screen for RBBP9 inhibitors; recombinant GSTO1, activity-based probe fluorescence polarization; inhibition, % at 5.96 µM; AID 1974; 300,000 tested, 1.1% active; P78417;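 active = inhibition above the campaign mean inhibition plus 3 SD, cut at about 35% in these data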;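 note: 0% = GSTO1-1 with DMSO and 100% = wells lacking GSTO1-1 enzyme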
UCH37 DUB inh: inhibitors of human deubiquitinating enzyme UCH37. 330,000 tested, 0.33% active. AID 588478. inhibition, % (concentration not given with the values). purified proteasome/UCH37, Ub-AMC cleavage fluorescence. Q9Y5K5;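 active = mean inhibition over replicate wells above about 20%, limit read from the data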;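 note: 0% = compound-free wells with enzyme and 100% = wells lacking proteasome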
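Signal – fluorescence, ex 355 nm, em 460 nm · System – Proteasome-bound UCH37 · Input – 0.15 nM proteasome as dispensed · Timing – 30 min preincubation with enzyme, 25 min cleavage at room temperature · Read-out basis – percent inhibition of cleavage signal versus uninhibited and no-proteasome wells · Medium – Tris-HCl pH 7.4 with ATP-MgCl2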
Fh CTSL1 inh: counter-screen for PFM18AAP inhibitors: inhibitors of F. hepatica cathepsin L1. recombinant F. hepatica cathepsin L1, Z-Leu-Arg-MCA fluorescence. inhibition, % at 5.96 µM. 300,000 tested, 0.49% active. AID 1906;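 active = inhibition above the mean of all tested compounds plus 3 SD, set per screening campaign, cut at about 17% in these data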;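 note: 0% = plate median of test compound wells and 100% = 1 µM Z-Phe-Ala-diazomethylketone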
PAD4 FP inh: inhibitors of human PAD4 | recombinant PAD4, RCA probe fluorescence polarization | inhibition, % at 6.36 µM | Q9UM07 | 330,000 tested, 0.41% active;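 active = percent inhibition above a cutoff equal to the mean of all tested compounds plus 3 SD, cut at about 15% in these data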;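 note: 0% = PAD4 with RCA probe and DMSO and 100% = probe without PAD4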
Target sequence (Q9UM07 whole entry, looked up): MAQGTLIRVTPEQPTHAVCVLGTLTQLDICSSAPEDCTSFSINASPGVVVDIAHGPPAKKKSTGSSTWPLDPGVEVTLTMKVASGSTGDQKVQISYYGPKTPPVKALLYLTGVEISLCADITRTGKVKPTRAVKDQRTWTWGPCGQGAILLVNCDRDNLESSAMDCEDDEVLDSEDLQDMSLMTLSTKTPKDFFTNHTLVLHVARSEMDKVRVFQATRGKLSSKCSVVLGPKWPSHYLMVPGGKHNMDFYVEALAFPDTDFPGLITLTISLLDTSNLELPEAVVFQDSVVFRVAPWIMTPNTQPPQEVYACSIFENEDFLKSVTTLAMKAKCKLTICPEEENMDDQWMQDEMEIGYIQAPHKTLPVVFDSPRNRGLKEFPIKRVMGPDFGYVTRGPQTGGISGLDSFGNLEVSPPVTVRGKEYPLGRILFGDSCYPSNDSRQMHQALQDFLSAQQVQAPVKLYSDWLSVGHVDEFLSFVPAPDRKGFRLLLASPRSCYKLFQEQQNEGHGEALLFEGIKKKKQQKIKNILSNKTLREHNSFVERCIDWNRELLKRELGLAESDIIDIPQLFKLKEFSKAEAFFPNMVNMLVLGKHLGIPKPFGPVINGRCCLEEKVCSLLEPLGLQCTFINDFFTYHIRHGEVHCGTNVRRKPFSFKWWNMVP
GSTO1 inh conf: GSTO1 (human) inhibition, confirmation; inhibition, % at 5.96 µM; AID 2176; recombinant GSTO1, probe fluorescence polarization; shares compounds with GSTO1 counter; 2,400 tested, 54% active;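 active = inhibition above the primary screen's cutoff, its mean inhibition plus 3 SD, cut at about 35% in these data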;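 note: loss of polarization as inhibitors block binding of rhodamine sulfonate ester activity probe; 0% = GSTO1 with DMSO and 100% = wells lacking GSTO1 enzyme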
PAD4 confirm: confirmation of human PAD4 inhibitors | shares compounds with PAD4 FP inh | 1,200 tested, 28% active | recombinant PAD4, RCA probe fluorescence polarization | AID 488796 | inhibition, % at 6.36 µM;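 active = mean inhibition across replicates above the hit cutoff set by the earlier primary screen, cut at about 15% in these data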;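 note: inhibitors block active-site labeling by the probe so polarization falls; 0% = PAD4 with probe and DMSO and 100% = probe without PAD4 enzyme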
HKDC1 act conf: confirmation of human HKDC1 activators; recombinant HKDC1, G6PDH/diaphorase resazurin fluorescence; hits give low values; 740 tested, 14% active; shares compounds with HKDC1 inhibitor; AID 504708; inhibition, % at 20 µM;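 active = inhibition at or below a set negative limit, negative inhibition meaning the enzyme was activated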
UCH37 reconfirm: UCH37 Ub-AMC cleavage inhibition, confirmed. shares compounds with UCH37 DUB inh. Proteasome-bound UCH37, Ub-AMC cleavage fluorescence. inhibition, % at 20 µM. 480 tested, 27% active. AID 624100;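 active = average inhibition over replicates above about 50%, so the earlier screening hit is confirmed, limit read from the data; inactive = the rest, counted as false positives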;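 note: based on cleavage rate fitted by regression over a 30 min kinetic read; 0% = proteasome plus Ub-AMC and 100% = Ub-AMC without proteasome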
TDP2 inh conf: human TDP2 inhibition, confirmation. shares compounds with TDP2 inh. recombinant human TDP2, absorbance read-out. inhibition, % at 12.8 µM. 1,100 tested, 22% active. AID 743263; in the data active = inhibition above about 25%;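 note: 0% = vehicle with enzyme and 100% = no enzyme buffer only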
* hit, by the source's call; i = inactive; x = no result shown; ! = not confirmed by another sample.

SMILES	TDP2 inh	HKDC1 inhibitor	GSTO1 counter	UCH37 DUB inh	Fh CTSL1 inh	PAD4 FP inh	GSTO1 inh conf	TDP2 inh conf	others
C=Cc1c(C)c2cc3[nH]c(cc4nc(cc5nc(cc1[nH]2)C(C)=C5CCC(=O)O)C(CCC(=O)O)=C4C)c(C)c3C=C	13	3	89*	47*!	4	24*	82*	x	PAD4 confirm=3;UCH37 reconfirm=100*
Nc1nonc1C(=O)NN=Cc1ccc(Br)o1	x	x	x	12	x	x	x	x
CSCCC(NC(=O)c1ccccc1)C(=O)NN=C(C)c1ccccc1 (centres undefined)	x	x	x	2	x	x	x	x
CC(=O)N(C1=C(Cl)C(=O)c2ccccc2C1=O)C1CCCCC1	57*	58*	56*	44*	23*	17*	73*	47*	PAD4 confirm=12;HKDC1 act conf=78;UCH37 reconfirm=54*
COc1ccc(Cl)cc1NC(=S)NNC(=O)c1cccs1	-6	-6	11	0	2	2	x	x
NC(=O)C1CCN(C2=C(Cl)C(=O)c3ccccc3C2=O)CC1	50*	47*	87*	82*	24*	8	80*	76*	HKDC1 act conf=73;UCH37 reconfirm=17
Cc1cccc(C=NNC(=O)c2cc(-c3cccnc3)nc3ccccc23)c1	x	x	x	2	x	x	x	x
O=C(NCC1CCCO1)C1CCCN(S(=O)(=O)c2ccc(F)cc2)C1 (centres undefined)	-6	0	5	0	-2	-6	x	x
Cc1[nH]n(-c2ccccc2)c(=O)c1C(C[N+](=O)[O-])c1ccccc1Cl (centres undefined)	3	1	43*	30*	-5	-15	16	x	UCH37 reconfirm=1
Cc1ccccc1OCC(=O)OC(C)C(=O)NC1CCCC1 (centres undefined)	5	-3	x	5	x	-3	x	x
O=C(Nc1ccc(Cl)cc1)N1CCSC1=NCc1ccccc1	2	-3	8	6	-2	-2	x	x
Cc1cccc(C=NNC(=O)c2ccc(NC(=O)c3ccccc3C)cc2)n1	x	x	x	4	x	x	x	x
CCOC(=O)c1c(NC(=O)c2ccco2)n(C2CCCCC2)c2nc3ccccc3nc12	60*	15	62*	-78	0	15*	86*	60*	PAD4 confirm=25*
O=C(CN(c1ccc(Cl)cc1)S(=O)(=O)c1ccccc1)NN=Cc1ccco1	x	x	x	4	x	x	x	x
O=C1C(Cl)=C(NC(=O)c2ccccc2)C(=O)C(Cl)=C1NC(=O)c1ccccc1	59*	43*	79*	7	-2	51*	14	33*	HKDC1 act conf=41
COc1ccc(CCNC(=O)CC(=O)NN=Cc2ccc(C(=O)O)cc2)cc1OC	x	x	x	4	x	x	x	x
COc1ccc(NC(=O)c2ccc(NC(=O)C(C)C)cc2)c([N+](=O)[O-])c1	-4	-5	-4	1	-6	-4	x	x
CCN1CCN(C2=C(NS(=O)(=O)c3ccc(Br)cc3)C(=O)c3ccccc3C2=O)CC1	28*	16	59*	13	20*	9	30	23
Oc1ccc(Br)cc1CNc1cccc2cccnc12	30*	40*	46*	x	-4	-8	6	15	HKDC1 act conf=6
Cn1nc(-c2ccccn2)nc2c(=O)n(C)c(=O)nc1-2	91*	29	97*	97*	114*	74*	92*	85*	PAD4 confirm=67*;UCH37 reconfirm=100*
Nc1ccc(N2CCCCC2)c2nonc12	82*	9	92*	21*	79*	69*	62*	89*
O=C(CN(c1cccc([N+](=O)[O-])c1)S(=O)(=O)c1ccccc1)NCc1ccccc1	5	-1	2	0	0	-3	x	x
CCOc1ccccc1C=NNC(=O)CNC(=O)COc1ccccc1	x	x	x	1	x	x	x	x
COc1ccc(OC)c(S(=O)(=O)Nc2ccc(O)c3ccccc23)c1	41*	27	60*	1	-4	-2	8	8
CC(=O)Nc1ccc(S(=O)(=O)/N=C2\C(=O)c3ccccc3C([O-])=C2n2cc[n+](-c3ccccn3)c2)cc1	37*	24	77*	57*	31*	32*	82*	23	PAD4 confirm=2;UCH37 reconfirm=58*
SMILES	TDP2 inh	HKDC1 inhibitor	GSTO1 counter	UCH37 DUB inh	Fh CTSL1 inh	PAD4 FP inh	GSTO1 inh conf	TDP2 inh conf	others
O=C(NNc1ccc(Cl)cc1)c1c(F)cccc1Cl	-2	-6	0	6	-4	-2	x	x
CC(=O)N(C1=C(N)C(=O)c2ccccc2C1=O)c1ccccc1	29*	10	59*	37*	30*	1	27	20	UCH37 reconfirm=49
O=c1cc(-c2ccc(Cl)cc2)[nH][nH]1	74*	-3	49*	3	0	60*	10	10	PAD4 confirm=-11
Cc1cccc(OCC(=O)NN=Cc2cn(C)c3ccccc23)c1	x	x	x	3	x	x	x	x
COc1cccc(C(=O)NCC(c2ccco2)N2CCc3ccccc3C2)c1 (centres undefined)	7	35	5	2	1	-2	x	x	HKDC1 act conf=0
CCC(=O)Nc1c(C#N)c2nc3ccccc3nc2n1C1CCCCC1	7	14	18	-37	-1	-4	x	x
Cc1ccc(-n2nc3c(c2NC(=O)C2CC2)CS(=O)(=O)C3)cc1C	2	-4	0	-3	2	1	x	x
Cc1ccc(S(=O)(=O)/N=C2\C=C(Nc3cccc(C(=O)O)c3)C(=O)c3ccccc32)cc1	85*	45*	90*	x	63*	63*	85*	77*	PAD4 confirm=46*;HKDC1 act conf=80
Cc1nn(-c2ccccc2)c(C)c1-c1cc(C(=O)NN=Cc2ccc(O)cc2)[nH]n1	x	x	x	0	x	x	x	x
COc1ccc(C2SCC(=O)N2c2ccc(OC)cc2)cc1 (centres undefined)	-8	-1	-1	4	-2	1	x	x
COC(=O)c1ccccc1NC1=C/C(=N\S(=O)(=O)c2cccs2)c2ccccc2C1=O	12	39*!	79*	30*	52*	38*	84*	x	PAD4 confirm=35*;HKDC1 act conf=39;UCH37 reconfirm=55*!
CC1CC(C)CN(CC(O)COCCOc2ccc(Br)cc2)C1 (centres undefined)	-12	-10	2	4	-3	0	x	x
Cc1ccc(S(=O)(=O)/N=C2\C=C(Nc3cccc(C(=O)O)c3)C(=O)c3ccccc32)c(C)c1	62*	39*	93*	x	46*	66*	91*	70*	PAD4 confirm=50*;HKDC1 act conf=58
COc1cccc(C(=O)NN=C(CCC(=O)O)c2ccccc2)c1	x	x	x	5	x	x	x	x
Cc1cccc(NC2=C(NC(=O)c3ccccc3)C(=O)c3ccccc3C2=O)c1	-1	10	56*	52*	2	-11	38*	x	UCH37 reconfirm=42
CCC(CNc1cc(OC)cc2cccnc12)NC1CCCCC1 (centres undefined)	79*	28	80*	37*	86*	90*	9	25*	PAD4 confirm=14;UCH37 reconfirm=54*
